Assay results taken from ChEMBL document CHEMBL1125150, “Arabinofuranosylpyrrolo[2,3-d]pyrimidines as potential agents for human cytomegalovirus infections” (J Med Chem, 1990).

Key:
[1] = system: HFF; experiment: Tested in vitro for cytotoxicity against the normal human diploid cells (HFF cells).; assay type: functional, cell-based
Method in brief: (§1)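 Uninfected HFF or BSC-1 cells in the plaque-reduction plates were scored visually at 35- and 60-fold magnification on a 0 to 4+ scale on the staining day. IC50 was taken by regression against log concentration.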

[2] = system: Human betaherpesvirus 5; experiment: Tested in vitro for antiviral activity against human cytomegalovirus (HCMV) in yield reduction assay.; assay type: functional
[3] = Tested in vitro for cytotoxicity against the monkey kidney cells (BSC-1 cells).; assay type: functional, cell-based; conditions: Cercopithecidae; method in brief: as §1
[4] = system: Human betaherpesvirus 5; experiment: Tested in vitro for antiviral activity against human cytomegalovirus (HCMV) in plaque reduction assay.; assay type: functional, organism-based
Method in brief: (§2)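 HCMV Towne strain (plaque-purified P0) was used on HFF monolayers. The inoculum held about 50 PFU, and compounds were dissolved in the overlay medium. Plaques were enumerated. IC50 came from linear regression of percent inhibition against log concentration. Acyclovir or ganciclovir served as positive control, and a set was rejected if the control deviated >1.5 SD from its mean.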

[5] = system: L1210; experiment: Tested in vitro for antiproliferative activity against growth rate of L1210 cells.(delayed growth inhibition); assay type: functional, Mus musculus; parameters: concentration or dose not given beside the values
Method in brief: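 L1210 cells were grown in static suspension in Fischer's medium with drug for 4 days. Growth rate was the control-to-treated ratio of population doubling times. For delayed inhibition it was taken over 48–96 h, when control doubling time averaged 22 h. IC50 is the concentration halving growth rate relative to control.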

[6] = system: Human alphaherpesvirus 1; experiment: Tested in vitro for antiviral activity against HSV-1 in plaque reduction assay.; assay type: functional, organism-based
Method in brief: (§3)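 Plaque reduction used HSV-1 strain S-148 on BSC-1 (African green monkey kidney) monolayers. The inoculum held about 100 PFU, and compounds were dissolved in the overlay medium. IC50 was regressed from percent inhibition against log concentration. Acyclovir or ganciclovir positive controls were run, with sets rejected if the control deviated >1.5 SD from its mean.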

[7] = Tested in vitro for cytotoxicity against the human neoplastic cell line (KB cells).; assay type: functional, cell-based
Method in brief: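 KB cells were grown in MEM(H) with 10% calf serum. Incorporation of radiolabelled precursors into DNA, RNA and protein was measured. Separate IC50s came from regression against log concentration and the three were averaged. Values are averages of two to five experiments.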

[8] = system: Mus musculus; experiment: Tested for effect on the mortality of mice inoculated with MCMV at 16.7 mg/kg at 48 hr; assay type: functional
Method in brief: (§4)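 Female Swiss Webster mice, 3 weeks old, were infected ip with 2 × 10⁵ PFU of MCMV Smith strain. Groups of 15 received drug ip twice daily for 5 days, starting at the stated hour after inoculation. Mice were watched daily for 21 days, and final mortality and mean day of death were scored. Fisher exact test (mortality) and Mann-Whitney U test (mean day of death) were used against placebo. Uninfected drug-toxicity controls were 10 mice.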

[9] = system: Human alphaherpesvirus 1; experiment: Tested for activity against the rabbit kidney herpes simplex virus-1 (HSV-1) cell lines; assay type: functional, organism-based
Method in brief: (§5)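 Plaque reduction used HSV-2 (MS strain) in HFF cells and HSV-1 (E-377 strain) in primary rabbit kidney cells. Monolayers got 20–50 PFU for 1 h at 37 °C, then an agarose overlay holding serial 5-fold drug dilutions in MEM(E). Neutral red staining on day 3 preceded plaque counts against untreated controls. Values average two or more experiments.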

[10] = system: Human betaherpesvirus 5; experiment: Tested for activity against human cytomegalovirus (HCMV) in human foreskin fibroblasts cell lines using plaque assay; assay type: functional, organism-based; conditions: Human betaherpesvirus 5, Fibroblast; method in brief: as §2
[11] = system: Human alphaherpesvirus 1; experiment: Tested for visual cytotoxicity against rabbit kidney herpes simplex virus-1 (HSV-1) cell lines; assay type: functional, organism-based
[12] = system: Mus musculus; experiment: Tested for effect on the mortality of mice inoculated with MCMV at 5.6 mg/kg at 12 hr; assay type: functional; method in brief: as §4
[13] = system: Human betaherpesvirus 5; experiment: Tested for visual cytotoxicity against the human cytomegalovirus (HCMV) cell lines in human foreskin fibroblasts; assay type: functional, organism-based; method in brief: as §1
[14] = system: Mus musculus; experiment: Tested for effect on the mortality of mice inoculated with MCMV at 5.6 mg/kg at 48 hr; assay type: functional; method in brief: as §4
[15] = system: Murid betaherpesvirus 1; experiment: Tested for activity against mouse cytomegalovirus (MCMV) in mouse embryo fibroblasts using plaque assay; assay type: functional, organism-based
Method in brief: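 MCMV Smith strain was plated on primary mouse embryo fibroblasts at 20–50 PFU per monolayer, with 1 h at 37 °C. Serial 5-fold drug dilutions in twice-concentrated MEM(E) were mixed with 1% agarose as overlay. A further drug-free overlay was added on day 4. Cultures were stained with neutral red on day 7 and plaques counted against untreated controls. Values average two or more experiments.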

[16] = system: Mus musculus; experiment: Tested for effect on the mortality of mice inoculated with MCMV at 5.6 mg/kg at 24 hr; assay type: functional; method in brief: as §4
[17] = system: Murid betaherpesvirus 1; experiment: Tested for visual cytotoxicity against the mouse cytomegalovirus (MCMV) in mouse embryo fibroblasts; assay type: functional, organism-based
[18] = system: Human alphaherpesvirus 2; experiment: Tested for activity against the human foreskin fibroblasts herpes simplex virus-2 (HSV-2) cell lines; assay type: functional, organism-based; method in brief: as §5
[19] = system: Human alphaherpesvirus 2; experiment: Tested for visual cytotoxicity against the human foreskin fibroblasts herpes simplex virus-2 (HSV-2) cell lines; assay type: functional, organism-based
[20] = system: Mus musculus; experiment: Tested for effect on the mortality of mice inoculated with MCMV at 16.7 mg/kg at 24 hr; assay type: functional; method in brief: as §4
[21] = system: Mus musculus; experiment: Tested for effect on the mortality of mice inoculated with MCMV at 50 mg/kg at 24 hr; assay type: functional; method in brief: as §4
[22] = system: Mus musculus; experiment: Tested for effect on the mortality of mice inoculated with MCMV at 50 mg/kg at 12 hr; assay type: functional; method in brief: as §4
[23] = system: Mus musculus; experiment: Tested for effect on the mortality of mice inoculated with MCMV at 50 mg/kg at 48 hr; assay type: functional; method in brief: as §4
[24] = system: Human alphaherpesvirus 1; experiment: Tested for visual cytotoxicity against monkey kidney herpes simplex virus-1 (HSV-1) cell lines; assay type: functional, organism-based; method in brief: as §1
[25] = system: Mus musculus; experiment: Tested for effect on the mortality of mice inoculated with MCMV at 16.7 mg/kg at 12 hr; assay type: functional; method in brief: as §4
[26] = system: Human alphaherpesvirus 1; experiment: Tested for activity against the monkey kidney herpes simplex virus-1 (HSV-1) cell lines; assay type: functional, organism-based; method in brief: as §3
[27] = system: L1210; experiment: Tested in vitro for antiproliferative activity against growth rate of L1210 cells.; assay type: functional, Mus musculus
Method in brief: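 L1210 cells were grown in static suspension in Fischer's medium with a range of compound concentrations, and growth rate was followed over 4 days. Growth rate was the control-to-treated ratio of population doubling times. It was scored separately for 0–48 h and 48–96 h, and the lower value was kept. IC50 was the concentration giving 50% of the control growth rate.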

[28] = system: Human alphaherpesvirus 1; experiment: Tested in vitro for antiviral activity against HSV-1 in yield reduction assay.; assay type: functional
[29] = Human betaherpesvirus 5, read-out: IC90

N#Cc1cn([C@@H]2O[C@H](CO)[C@@H](O)[C@@H]2Cl)c2ncnc(N)c12
IC50 [1]: 140 µM
IC90 [2, 29]: 75 µM
IC50 [3]: > 100 µM
IC50 [4]: 21 µM
Control [5]: 24%
IC50 [6]: > 100 µM

N#Cc1cn([C@@H]2O[C@H](CO)[C@@H](O)[C@@H]2N)c2ncnc(N)c12
IC50 [7]: 105 µM
MDD [8]: 4.6 mean day of death
mortality at 16.7 mg/kg [8]: 100%
IC50 [9]: 117 µM
IC50 [1]: > 100 µM
IC50 [10]: 14 µM
IC90 [2, 29]: 110 µM
IC50 [11]: 350 µM
MDD [12]: 4.5 mean day of death
mortality at 5.6 mg/kg [12]: 100%
IC50 [3]: > 100 µM
IC50 [4]: 14 µM
IC50 [13]: > 100 µM
MDD [14]: 5.6 mean day of death
mortality at 5.6 mg/kg [14]: 100%
IC50 [15]: 13 µM
MDD [16]: 4.6 mean day of death
mortality at 5.6 mg/kg [16]: 93%
IC50 [17]: > 350 µM
Control [5]: 48%
IC50 [18]: 114 µM
IC50 [19]: 350 µM
MDD [20]: 4.7 mean day of death
mortality at 16.7 mg/kg [20]: 100%
IC50 [6]: > 100 µM
MDD [21]: 4.4 mean day of death
mortality at 50 mg/kg [21]: 100%
MDD [22]: 4.1 mean day of death
mortality at 50 mg/kg [22]: 73%
MDD [23]: 4.9 mean day of death
mortality at 50 mg/kg [23]: 87%
IC50 [24]: > 100 µM
MDD [25]: 4.6 mean day of death
mortality at 16.7 mg/kg [25]: 93%
IC50 [26]: > 100 µM

NC(=O)c1cn([C@@H]2O[C@H](CO)[C@@H](O)[C@@H]2I)c2ncnc(N)c12
IC50 [1]: 100 µM
IC50 [3]: > 100 µM
IC50 [4]: > 100 µM
Control [5]: 38%
IC50 [6]: > 100 µM

N#Cc1cn([C@@H]2O[C@H](CO)[C@@H](O)[C@@H]2I)c2ncnc(N)c12
IC50 [1]: 100 µM
IC90 [2, 29]: 20 µM
IC50 [3]: > 100 µM
IC50 [4]: 40 µM
Control [5]: 24%
IC50 [6]: > 100 µM

NC(=O)c1cn([C@@H]2O[C@H](CO)[C@@H](O)[C@@H]2Br)c2ncnc(N)c12
IC50 [1]: > 100 µM
IC50 [3]: > 100 µM
IC50 [4]: > 100 µM
IC50 [6]: > 100 µM
Control [27]: 92%

N#Cc1cn([C@@H]2O[C@H](CO)[C@@H](O)[C@@H]2N=[N+]=[N-])c2ncnc(N)c12
IC50 [7]: 151 µM
IC50 [1]: 55 µM
IC90 [2, 29]: 37 µM
IC50 [3]: > 100 µM
IC50 [4]: 34 µM
Control [5]: 14%
IC50 [6]: > 100 µM

N#Cc1cn([C@@H]2O[C@H](CO)[C@@H](O)[C@@H]2Br)c2ncnc(N)c12
IC50 [1]: 181 µM
IC90 [2, 29]: 90 µM
IC50 [3]: > 100 µM
IC50 [4]: 162 µM
Control [5]: 16%
IC50 [6]: > 100 µM

NC(=O)c1cn([C@@H]2O[C@H](CO)[C@@H](O)[C@@H]2N)c2ncnc(N)c12
IC50 [7]: > 100 µM
IC50 [1]: > 100 µM
IC50 [3]: > 100 µM
IC50 [4]: > 100 µM
Control [5]: 46%
IC50 [6]: > 100 µM

Nc1nc2c(ncn2COCCO)c(=O)[nH]1 [ACYCLOVIR]
IC50 [7]: > 100 µM
IC50 [1]: > 100 µM
IC90 [2, 29]: 90 µM
IC50 [3]: > 100 µM
IC90 [28]: 7 µM

NC(=O)c1cn([C@@H]2O[C@H](CO)[C@@H](O)[C@@H]2Cl)c2ncnc(N)c12
IC50 [1]: > 100 µM
IC50 [3]: > 100 µM
IC50 [4]: > 100 µM
Control [5]: 73%
IC50 [6]: > 100 µM

Nc1nc2c(ncn2COC(CO)CO)c(=O)[nH]1 [GANCICLOVIR]
IC50 [7]: > 100 µM
IC50 [1]: > 100 µM
IC90 [2]: 1.8 µM
IC50 [3]: > 100 µM
IC50 [4]: 9.2 µM
IC90 [28]: 1.2 µM

[N-]=[N+]=N[C@H]1[C@H](O)[C@@H](CO)O[C@H]1n1cc(C(N)=O)c2c(N)ncnc21
IC50 [7]: 179 µM
IC50 [1]: 66 µM
IC90 [2, 29]: 100 µM
IC50 [3]: > 100 µM
IC50 [4]: 28 µM
Control [5]: 12%
IC50 [6]: > 100 µM
